According to ChEMBL document CHEMBL1133543, “Effect of ring fluorination on the pharmacology of hallucinogenic tryptamines” (J Med Chem, 2000):
pEC50, pKi: −log10 of the molar value.

Columns and labels:
Rattus norvegicus [1] = organism: Rattus norvegicus; test: Evaluated in the two-lever drug discrimination assay in LSD trained rats to assess hallucinogenic-like activity (95% confidence intervals); type: functional
Outline: (§1)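 Rats trained (FR50, 15-min sessions) to discriminate ip training drug from saline: LSD 0.08 mg/kg (186 nmol/kg), DOI 0.4 mg/kg (1.12 µmol/kg) or LY293284 0.025 mg/kg (75 nmol/kg), in 0.9% saline. Test drugs given ip 30 min (or 15 min) before extinction sessions. At least three doses, at least eight rats per dose. Scored quantally as %SDL. ED50 and 95% CI by Litchfield–Wilcoxon.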

Rattus norvegicus [2] = organism: Rattus norvegicus; test: Evaluated in the two-lever drug discrimination assay in DOI trained rats to assess hallucinogenic-like activity (95% confidence intervals); type: functional; outline: as §1
[3] = target: T1, 5-hydroxytryptamine receptor 1A (Homo sapiens, UniProt P08908); test: Evaluated for the binding constant at [3H]8-OH-DPAT-labeled human 5-hydroxytryptamine 1A receptor
T1 sequence (P08908 whole entry): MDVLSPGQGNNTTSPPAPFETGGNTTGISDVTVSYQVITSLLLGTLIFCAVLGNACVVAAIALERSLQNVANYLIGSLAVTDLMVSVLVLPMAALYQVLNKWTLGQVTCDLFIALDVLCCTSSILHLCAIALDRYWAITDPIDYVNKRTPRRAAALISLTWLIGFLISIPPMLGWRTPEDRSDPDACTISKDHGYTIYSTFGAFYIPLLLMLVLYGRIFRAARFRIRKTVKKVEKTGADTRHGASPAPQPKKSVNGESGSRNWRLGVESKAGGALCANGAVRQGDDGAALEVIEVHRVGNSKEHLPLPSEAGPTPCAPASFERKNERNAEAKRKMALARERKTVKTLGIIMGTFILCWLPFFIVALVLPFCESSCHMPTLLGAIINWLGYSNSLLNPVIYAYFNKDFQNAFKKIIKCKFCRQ

[4] = target: T2, 5-hydroxytryptamine receptor 2A (Rattus norvegicus, UniProt P14842); test: Evaluated for the binding constant at [125I]-DOI-labeled rat 5-hydroxytryptamine 2A receptor
Outline: (§2)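 Competition binding with membranes from harvested cells. Rat 5-HT2A or 5-HT2C receptors were expressed in NIH3T3 cells and labelled with 0.20 nM [125I]DOI. […] Buffer was 50 mM Tris, 0.5 mM EDTA, 10 mM MgCl2, pH 7.4. Incubation ran 60 min at 25 °C, then filtration and counting. Ten concentrations were run in duplicate, n = 3-5. Ki was obtained by Cheng–Prusoff.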

[5] = target: T2, 5-hydroxytryptamine receptor 2A; test: Evaluated for the effective concentration at [125I]-DOI-labeled rat 5-hydroxytryptamine 2A receptor
[6] = target: T3, 5-hydroxytryptamine receptor 2C (Rattus norvegicus, UniProt P08909); test: Evaluated for the binding constant at [125I]-DOI-labeled rat 5-hydroxytryptamine 2C receptor; outline: as §2
T3 sequence (P08909 whole entry): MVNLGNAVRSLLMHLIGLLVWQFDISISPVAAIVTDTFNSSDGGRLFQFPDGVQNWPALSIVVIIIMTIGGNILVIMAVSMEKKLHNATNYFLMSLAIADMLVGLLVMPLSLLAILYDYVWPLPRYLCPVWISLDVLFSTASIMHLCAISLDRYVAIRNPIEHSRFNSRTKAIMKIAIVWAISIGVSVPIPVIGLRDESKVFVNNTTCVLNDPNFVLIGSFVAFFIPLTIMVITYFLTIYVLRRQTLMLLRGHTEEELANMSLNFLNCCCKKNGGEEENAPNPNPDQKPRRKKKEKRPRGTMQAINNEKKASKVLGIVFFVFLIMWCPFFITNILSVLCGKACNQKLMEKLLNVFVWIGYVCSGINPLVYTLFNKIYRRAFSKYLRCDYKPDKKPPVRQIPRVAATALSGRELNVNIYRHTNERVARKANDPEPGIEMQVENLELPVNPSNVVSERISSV

[7] = target: T1, 5-hydroxytryptamine receptor 1A; test: EC50 for inhibition of 50 uM forskolin-stimulated cAMP accumulation against 5-hydroxytryptamine 1A receptor; type: functional
[8] = target: 5-hydroxytryptamine receptor 2A (Rattus norvegicus) (UniProt P14842); test: Intrinsic activity was determined at 5-hydroxytryptamine 2A receptor which is percentage response given compared with the response produced by 10 uM serotonin.
Outline: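 Cells were pretreated 15 min with 10 µM pargyline and 10 mM LiCl, then exposed to agonist for 30 min at 37 °C. Inositol phosphates were separated on Dowex-1 and counted. EC50 was taken for PI turnover. Intrinsic activity is the response relative to 10 µM serotonin. Repeated 3-4 times.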

Rattus norvegicus [9] = test: Maximum percentage of LSD-trained rats responding on the training drug lever at 8 umol/kg; type: functional; outline: as §1
Rattus norvegicus [10] = test: Maximum percentage of DOI-trained rats responding on the training drug lever at 8 umol/kg; type: functional; outline: as §1
[11] = target: T4, 5-hydroxytryptamine receptor 1A (Rattus norvegicus) (UniProt P19327); test: Evaluated for the 5-hydroxytryptamine 1A receptor agonist activity in LY-293284 trained rats; type: functional; outline: as §1
T4 sequence (whole entry): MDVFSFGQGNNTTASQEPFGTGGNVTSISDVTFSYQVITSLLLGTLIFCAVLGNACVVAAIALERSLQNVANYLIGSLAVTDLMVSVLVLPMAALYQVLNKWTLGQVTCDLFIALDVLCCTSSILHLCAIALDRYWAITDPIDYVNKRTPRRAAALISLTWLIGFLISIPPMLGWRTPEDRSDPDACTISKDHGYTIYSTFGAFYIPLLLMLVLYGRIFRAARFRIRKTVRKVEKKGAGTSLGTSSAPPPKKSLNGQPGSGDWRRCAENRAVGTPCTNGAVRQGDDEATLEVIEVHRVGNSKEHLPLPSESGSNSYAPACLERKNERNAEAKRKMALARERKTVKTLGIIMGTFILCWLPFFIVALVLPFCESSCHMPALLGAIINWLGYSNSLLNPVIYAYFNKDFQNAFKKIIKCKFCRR

Rattus norvegicus [12] = test: Maximum percentage of DOI-trained rats responding on the training drug lever at 4 umol/kg; type: functional; outline: as §1
Rattus norvegicus [13] = test: Maximum percentage of DOI-trained rats responding on the training drug lever at 1 umol/kg; type: functional; outline: as §1
Rattus norvegicus [14] = test: Maximum percentage of LSD-trained rats responding on the training drug lever at 2 umol/kg; type: functional; outline: as §1
[15] = target: T1, 5-hydroxytryptamine receptor 1A; test: Evaluated for the binding constant at [3H]8-OH-DPAT-labeled human 5-hydroxytryptamine 1A receptor receptor

Sequence of 5-hydroxytryptamine receptor 2A (Rattus norvegicus) (P14842 whole entry): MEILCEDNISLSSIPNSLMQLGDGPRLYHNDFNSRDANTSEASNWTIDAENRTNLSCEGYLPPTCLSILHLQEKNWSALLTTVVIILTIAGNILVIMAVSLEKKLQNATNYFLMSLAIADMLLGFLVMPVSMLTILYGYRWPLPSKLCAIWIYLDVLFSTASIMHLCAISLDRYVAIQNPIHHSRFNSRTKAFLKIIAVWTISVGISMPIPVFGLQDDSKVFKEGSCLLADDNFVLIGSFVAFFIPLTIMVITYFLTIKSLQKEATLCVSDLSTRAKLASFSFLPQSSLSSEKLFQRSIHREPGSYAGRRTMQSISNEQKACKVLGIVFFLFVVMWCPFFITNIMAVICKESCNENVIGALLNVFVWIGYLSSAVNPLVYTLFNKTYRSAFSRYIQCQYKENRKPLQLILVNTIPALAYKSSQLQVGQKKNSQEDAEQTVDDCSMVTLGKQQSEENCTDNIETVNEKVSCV
T2 sequence (P14842 whole entry): as above

Row | Structure (SMILES) | ED50 (Rattus norvegicus [1]) | pKi [3] | pKi [4] | pEC50 [5] | pKi [6] | pEC50 [7] | Intrinsic activity [8] | further results
1 | COc1cc(CC(C)N)c(OC)cc1I (centres undefined) | 0.27 µmol/kg | – | – | – | – | – | – | ED50 (Rattus norvegicus [2]): 0.3 µmol/kg
2 | CCN(CC)CCc1c[nH]c2ccccc12 | 2.53 µmol/kg | 7.33 | 6.88 | 5.27 | 6.98 | 6.17 | 82% | –
3 | CCN(CC)CCc1c[nH]c2cc(F)ccc12 | – | 6.59 | 6.84 | 4.47 | 6.68 | 5.43 | 63% | ED50 (Rattus norvegicus [9]): 40 µmol/kg; ED50 (Rattus norvegicus [10]): 33 µmol/kg
4 | CCN(CC)CCc1c[nH]c2ccc(OC)cc12 | 1.49 µmol/kg | 8.77 | 7.38 | 5.62 | 7.80 | 7.66 | 99% | –
5 | CCN(CC)C(=O)[C@@H]1C=C2c3cccc4[nH]cc(c34)C[C@H]2N(C)C1 [LYSERGIDE] | 0.037 µmol/kg | – | – | – | – | – | – | ED50 (Rattus norvegicus [2]): 0.014 µmol/kg
6 | CCCN(CCC)C1CCc2cccc(O)c2C1 (centres undefined) | – | – | – | – | – | – | – | ED50 [11]: 0.099 µmol/kg
7 | COc1cc2c(CCN(C)C)c[nH]c2cc1F | 4.72 µmol/kg | 7.07 | 7.48 | 5.10 | 7.72 | – | 110% | ED50 (Rattus norvegicus [12]): 50 µmol/kg
8 | CCCN(CCC)C1Cc2c[nH]c3ccc(C(C)=O)c(c23)C1 (centres undefined) [LY-293284] | – | – | – | – | – | 9.89 | – | ED50 [11]: 0.031 µmol/kg
9 | CN(C)CCc1c[nH]c2cc(F)cc(O)c12 | – | 6.94 | – | 5.59 | 8.13 | – | 85% | –
10 | COc1ccc2[nH]cc(CCN(C)C)c2c1F | – | – | 6.91 | 4.74 | 7.26 | 9.03 | 88% | ED50 (Rattus norvegicus [13]): 66 µmol/kg; ED50 [11]: 0.17 µmol/kg; ED50 (Rattus norvegicus [14]): 22 µmol/kg
11 | CN(C)CCc1c[nH]c2c(F)ccc(O)c12 | – | – | 7.89 | 5.31 | 8.27 | – | 76% | ED50 (Rattus norvegicus [9]): 63 µmol/kg; pKi [15]: 6.92
